Screening results: PubChem, several laboratories
Rad51 HR inh: Rad51 (human) homologous recombination inhibition | inhibition, % at 10 µM | hRad51 DNA strand exchange, fluorescence dequenching | actives 0.085% (n = 200,000) | AID 1385;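 active = inhibition above 40% at the single screening dose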
Target sequence (Q06609 whole entry, looked up): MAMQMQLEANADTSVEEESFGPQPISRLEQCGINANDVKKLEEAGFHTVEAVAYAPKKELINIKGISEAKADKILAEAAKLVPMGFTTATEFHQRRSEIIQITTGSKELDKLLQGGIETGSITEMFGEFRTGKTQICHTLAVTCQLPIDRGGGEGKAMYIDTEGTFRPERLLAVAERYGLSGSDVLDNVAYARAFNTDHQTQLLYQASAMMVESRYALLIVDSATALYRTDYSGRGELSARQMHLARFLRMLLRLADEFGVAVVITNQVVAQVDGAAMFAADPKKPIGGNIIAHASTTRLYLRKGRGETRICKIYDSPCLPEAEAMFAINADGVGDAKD
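Material: human Rad51–ssDNA filaments; Probe or stimulus: labelled 47-mer dsDNA for strand exchange; Doses: single 10 µM dose; Incubation: 37 °C 15-min filament assembly, 30-min compound preincubation, 15-min exchange; Technique: FRET fluorescence dequenching, excitation 485 nm, emission 520 nm; Measure: Fluorescence-based percent inhibition, control- and blank-normalised; Benchmarks: plate control and blank wells.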
TbHK1 inh: blocks Trypanosoma brucei hexokinase 1 activity; recombinant TbHK1, G6PDH-coupled NADH A340; inhibition, % at 10 µM; actives 0.11% (n = 220,000); AID 1430;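 active = inhibition of 50% or more in the single-dose primary screen; inactive = inhibition below 50%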
bCat nuc transl: modulators of beta-catenin nuclear translocation | actives 0.3% (n = 190,000) | AID 1665 | nuclear translocation activity, % at 5 µM | HeLa beta-catenin nuclear translocation, immunofluorescence imaging;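 active = nuclear translocation activity above 50% at 5 µM, with a well cell count of 50 or more; inconclusive = wells under 50 cells across six images, flagged as toxic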;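 also: per-cell ratio of nuclear to cytoplasmic median beta-catenin stain intensity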
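Test system: human HeLa cell line; Doses: 5 µM primary, 0.02–20 µM confirmation; Incubation: 24 h compound exposure, 37°C; Detection: beta-catenin immunofluorescence imaging with DAPI; Read-out: beta-catenin nuclear/cytoplasmic ratio, % activation.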
MT stabilize HCS: stabilizes microtubules in HeLa cells | % tubulin-high responders, % at 10 µM | HeLa tubulin immunostaining HCS, 24 h; share of cells brighter than vehicle mean+2SD | AID 2205 | actives 0.83% (n = 200,000);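 active = plate Z-score above 3 for both tubulin-high and condensed-nucleus cell shares, with cell loss under 80%, at 10 µM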;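 also: anti alpha tubulin signal scored within the nucleus-defined area of each cell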
Dynein transport: blocks dynein driven cargo transport along microtubules. actives 0.47% (n = 220,000). z-score, hits read low. 3617.4 mouse cells, GR-EGFP nuclear translocation imaging; test concentration mostly 20 µM; stimulated with dexamethasone, 1 µM; hits give low values;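 active = plate z-score of nuclear minus cytoplasmic receptor signal below a set negative limit, without overly bright fluorescence or cell loss, cut at about -3.5 in these data, passing the limit was not always enough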;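 also: z-score of nuclear minus cytoplasmic ring GR-EGFP intensity difference per well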
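medium = tetracycline-free induction medium containing charcoal-stripped FBS | probe or stimulus = dexamethasone, 1.0 µM final | timing = 48 h induction, then 1 h compound, then 30 min agonist, 37 °C | detection = automated 10x imaging of fixed Hoechst-stained cells | read-out basis = nuclear versus cytoplasmic GR-EGFP signal, averaged per well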
Hits are given with their value. Most compounds without a hit are left out; they make up all but 1.5% or so of the library.

For CC(=NCC1CCCO1)c1c(O)n(-c2ccccc2C)c(=O)[nH]c1=O (stereo unspecified) the results were TbHK1 inh inactive, bCat nuc transl inactive and Dynein transport inactive.
COc1ccc(C2NCc3ccc4c(c3-n3cccc32)OCO4)cc1O (stereo unspecified) was read as Rad51 HR inh inactive, TbHK1 inh inactive, MT stabilize HCS 29 and Dynein transport inactive.
Cc1ccc(-n2c(O)c(/C=N/N3CCCCCC3)c(=O)[nH]c2=O)cc1C was read as TbHK1 inh inactive, bCat nuc transl inactive and Dynein transport inactive.
Screening COc1ccc(/C=N\N=C(N)N)cc1 returned Rad51 HR inh inactive, TbHK1 inh inactive, bCat nuc transl inactive, MT stabilize HCS inactive and Dynein transport inactive.
For Cc1ccc(S(=O)(=O)CC(C)(O)C(=O)Nc2cccc(C(F)(F)F)c2)cc1 (stereo unspecified) the results were Rad51 HR inh inactive, TbHK1 inh inactive, MT stabilize HCS inactive and Dynein transport inactive.
CCN(CC)c1ccc(CNCCc2ccccc2F)cc1 was read as Rad51 HR inh inactive, TbHK1 inh inactive, bCat nuc transl inactive, MT stabilize HCS 21 and Dynein transport inactive.
For NC(N)=N/N=C/c1ccc(N2CCOCC2)cc1 the results were Rad51 HR inh inactive, TbHK1 inh inactive, bCat nuc transl inactive, MT stabilize HCS 10 and Dynein transport inactive.
COc1cccc(C2=NOC(C(=O)N3CCC4(CC3)OCCO4)C2)c1 (stereo unspecified) was read as Rad51 HR inh 87, TbHK1 inh inactive, bCat nuc transl inactive, MT stabilize HCS inactive and Dynein transport inactive.
COc1ccc(-n2c(O)c(C=NCCN(C)C)c(=O)[nH]c2=O)cc1 was read as TbHK1 inh inactive, bCat nuc transl inactive and Dynein transport inactive.
For O=C(Cn1cc(C(=O)c2ccccc2)c2ccccc21)NCc1ccco1 the results were Rad51 HR inh inactive, TbHK1 inh inactive, bCat nuc transl inactive, MT stabilize HCS 31 and Dynein transport inactive.
For O=C(c1ccccc1)c1cn(CC(=O)N2CCCc3ccccc32)c2ccccc12 the results were Rad51 HR inh inactive, TbHK1 inh inactive, MT stabilize HCS inactive and Dynein transport inactive.
C=C1C(=O)O[C@@H]2C[C@@H](C)[C@@H]3C4OC4C(=O)[C@@]3(C)[C@@H](O)[C@H]12 (stereo partly specified) was read as Rad51 HR inh inactive, TbHK1 inh inactive, bCat nuc transl inactive and Dynein transport -3.8.
`CCc1ccc(N2C(=O)NC(=O)C(CCc3ccncc3)(CCc3ccncc3)C2=O)cc1` gave Rad51 HR inh inactive, TbHK1 inh inactive, bCat nuc transl inactive, MT stabilize HCS inactive and Dynein transport inactive.
O=C1NC(=O)C(CCc2ccncc2)(Cc2cccc(Cl)c2Cl)C(=O)N1c1ccc(Br)cc1 (stereo unspecified) was read as Rad51 HR inh inactive, TbHK1 inh inactive, bCat nuc transl 95, MT stabilize HCS 19 and Dynein transport inactive.
`C#CCOc1cc(C2C3=C(COC3=O)Nc3cc4c(cc32)OCO4)ccc1OC` (stereo unspecified) gave Rad51 HR inh inactive, TbHK1 inh inactive, bCat nuc transl 80, MT stabilize HCS 13 and Dynein transport inactive.
`O=C1N(c2cccc(Cl)c2)C(c2cccnc2)N2CCCN12` (stereo unspecified) gave Rad51 HR inh inactive, TbHK1 inh inactive, bCat nuc transl inactive, MT stabilize HCS inactive and Dynein transport inactive.
Screening CC(C)c1cccc(C(C)C)c1OCCn1ccnc1 returned Rad51 HR inh inactive, TbHK1 inh inactive, bCat nuc transl inactive, MT stabilize HCS inactive and Dynein transport inactive.
c1ccc(-c2[nH]c[n+](CC3CO3)c2-c2ccccc2)cc1 (stereo unspecified) was read as Rad51 HR inh inactive, TbHK1 inh 69, bCat nuc transl inactive, MT stabilize HCS inactive and Dynein transport inactive.
`COc1ccc(/C=C2/C(=O)NC(=O)N(Cc3ccco3)C2=O)cc1` gave Rad51 HR inh inactive, TbHK1 inh inactive, bCat nuc transl inactive, MT stabilize HCS inactive and Dynein transport inactive.
Screening CN(C)c1ccc(C(=O)c2ccc(N(C)C)cc2)cc1 returned Rad51 HR inh inactive, TbHK1 inh inactive, MT stabilize HCS 46 and Dynein transport inactive.
For CC(C)c1ccc(-n2c(O)c(C=NC(CCS(C)=O)C(=O)O)c(=O)[nH]c2=S)cc1 (stereo unspecified) the results were TbHK1 inh inactive, bCat nuc transl inactive and Dynein transport inactive.
For C=C1C(=O)O[C@H]2[C@H]1[C@H](OC(=O)CC(=O)O[C@@H]1C[C@@H](C)[C@@H]3C=CC(=O)[C@@]3(C)[C@H]3OC(=O)C(=C)[C@H]13)C[C@@H](C)[C@H]1C=CC(=O)[C@]12C the results were Rad51 HR inh inactive, TbHK1 inh inactive, bCat nuc transl inactive and Dynein transport inactive.
CCOC(=O)C1CCN(/C=C2/C(=O)NC(=O)N(Cc3ccco3)C2=O)CC1 was read as Rad51 HR inh inactive, TbHK1 inh inactive, bCat nuc transl inactive, MT stabilize HCS 41 and Dynein transport inactive.
Screening COc1cccc(CNCCc2c[nH]c3ccccc23)c1OC returned TbHK1 inh inactive, bCat nuc transl inactive, MT stabilize HCS inactive and Dynein transport inactive.
`NC(=O)c1cn(C2OC(CO)C(O)C2O)c2ncnc(N)c12` (stereo unspecified) gave Rad51 HR inh inactive, TbHK1 inh inactive, bCat nuc transl inconclusive, MT stabilize HCS 20 and Dynein transport inactive.
CCN1C(=O)/C(=C\c2ccc([N+](=O)[O-])s2)C(=O)NC1=S was read as Rad51 HR inh inactive, TbHK1 inh inactive, bCat nuc transl inactive, MT stabilize HCS inactive and Dynein transport -4.7.
Screening COC(=O)C(O)(c1ccc(N(C)C)cc1)C(F)(F)F (stereo unspecified) returned Rad51 HR inh inactive, TbHK1 inh inactive, bCat nuc transl inactive, MT stabilize HCS inactive and Dynein transport inactive.
For O=C(c1ccco1)c1cn(Cc2ccc(Cl)cc2)c2ccccc12 the results were Rad51 HR inh inactive, TbHK1 inh inactive, MT stabilize HCS 5.6 and Dynein transport inactive.
CN(C)/C=C/C(=O)C(Cl)(Cl)Cl was read as TbHK1 inh inactive, bCat nuc transl inactive, MT stabilize HCS inactive and Dynein transport inactive.
CC12CCC3C(CC=C4CC(O)CCC43C)C1C/C(=C\N1CCCC1)C2=O (stereo unspecified) was read as Rad51 HR inh inactive, TbHK1 inh inactive, bCat nuc transl inactive and Dynein transport inactive.
C=C1C(=O)O[C@@H]2C[C@@H](C)[C@@H]3C=CC(=O)[C@@]3(C)[C@@H](OC(=O)CC(=O)O[C@H]3[C@@H]4C(=C)C(=O)O[C@@H]4C[C@@H](C)[C@@H]4C=CC(=O)[C@]43C)[C@H]12 was read as Rad51 HR inh inactive, TbHK1 inh inactive, bCat nuc transl 72 and Dynein transport -4.
